Here are results for eight molecules from ChEMBL document CHEMBL2321860, “2-Arylpyrazolo[4,3-d]pyrimidin-7-amino derivatives as new potent and selective human A3 adenosine receptor antagonists. Molecular modeling studies and pharmacological evaluation” (J Med Chem, 2013).

In test [1] the target is T1, Adenosine receptor A3 (Homo sapiens, UniProt P0DMS8).
T1 sequence (P0DMS8 whole entry): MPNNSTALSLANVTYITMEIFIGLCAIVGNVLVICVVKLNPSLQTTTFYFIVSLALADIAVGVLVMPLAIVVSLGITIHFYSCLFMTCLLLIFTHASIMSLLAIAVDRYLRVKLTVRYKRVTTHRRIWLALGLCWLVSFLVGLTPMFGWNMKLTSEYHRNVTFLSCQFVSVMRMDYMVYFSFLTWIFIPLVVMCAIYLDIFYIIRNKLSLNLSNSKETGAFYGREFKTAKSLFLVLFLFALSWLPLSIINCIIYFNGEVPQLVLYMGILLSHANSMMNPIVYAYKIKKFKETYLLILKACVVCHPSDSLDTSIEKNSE
Nature of the test: Displacement of [125I]AB-MECA from human A3 adenosine receptor expressed in CHO cells after 60 mins by scintillation counting analysis. In kind it is cell-based.

Test [2] addresses T2, Adenosine receptor A2a (Homo sapiens, UniProt P29274). Nature of the test: Displacement of [3H]ZM241385 from human A2A adenosine receptor expressed in CHO cells at 1 uM after 60 mins by scintillation counting analysis. The test is classed as cell-based. In short, it runs like this: (§1)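 Human A2A CHO membranes (50 μg protein) incubated with 1 nM [3H]ZM-241385 in 50 mM Tris-HCl, 10 mM MgCl2, pH 7.4, for 60 min at 4 °C, using 6–8 concentrations or 1 μM for % inhibition. Nonspecific binding defined with 1 μM ZM-241385. Ki via Cheng–Prusoff, mean SEM of four assays in duplicate.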

Test [3] has as its target T3, Adenosine receptor A2b (Homo sapiens) (UniProt P29275).
T3 sequence (whole entry): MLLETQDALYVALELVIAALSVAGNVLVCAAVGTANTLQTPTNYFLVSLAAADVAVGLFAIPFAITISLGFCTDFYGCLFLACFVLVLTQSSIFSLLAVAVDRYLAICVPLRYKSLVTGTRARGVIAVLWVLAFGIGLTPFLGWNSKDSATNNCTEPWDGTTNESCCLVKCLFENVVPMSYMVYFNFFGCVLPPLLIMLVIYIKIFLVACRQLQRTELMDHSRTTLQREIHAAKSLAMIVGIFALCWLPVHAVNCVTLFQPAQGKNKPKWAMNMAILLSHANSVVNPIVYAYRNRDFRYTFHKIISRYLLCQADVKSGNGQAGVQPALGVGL
Nature of the test: Inhibition of human A2B adenosine receptor transfected in CHO cells assessed as inhibition of NECA-induced cyclic AMP production at 1 uM after 10 mins by competitive protein binding assay. The test is classed as cell-based. In short, it runs like this: (§2)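 Human A2B CHO cells (1 × 10⁶/assay) preincubated 10 min at 37 °C in buffer with adenosine deaminase (2 IU/mL) and Ro 20-1724. Antagonist inhibition of 200 nM NECA-stimulated cAMP measured; reaction stopped with TCA. cAMP quantified by [3H]cAMP competition with adrenal binding protein. IC50 by sigmoid fit, mean SEM of four experiments; % inhibition at 1 μM.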

In test [4] the target is T4, Adenosine receptor A1 (Homo sapiens, UniProt P30542).
T4 sequence (P30542 whole entry): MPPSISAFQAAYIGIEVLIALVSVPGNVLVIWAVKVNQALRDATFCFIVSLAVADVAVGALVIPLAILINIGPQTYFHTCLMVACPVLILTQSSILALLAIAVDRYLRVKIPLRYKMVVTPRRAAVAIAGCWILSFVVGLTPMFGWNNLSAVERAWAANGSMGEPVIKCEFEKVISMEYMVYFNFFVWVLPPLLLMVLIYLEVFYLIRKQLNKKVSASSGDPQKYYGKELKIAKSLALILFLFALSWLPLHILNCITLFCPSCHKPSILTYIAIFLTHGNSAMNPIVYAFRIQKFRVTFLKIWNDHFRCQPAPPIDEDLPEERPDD
Nature of the test: Displacement of [3H]DPCPX from human A1 adenosine receptor expressed in CHO cells after 120 mins by scintillation counting analysis. In kind it is cell-based.

The test system of test [5] is Astrocyte. In words: Antiapoptotic activity against Sprague-Dawley rat astrocytes assessed as reduction of oxaliplatin-induced caspase-3 activity at 0.1 to 10 uM after 4 hrs by fluorimetric assay. The test is classed as functional, cell-based. Put shortly: (§3)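 Primary cortical astrocytes from newborn (P1–P3) rats, GFAP-positive, used 21 days after isolation and serum-starved overnight. Cells were exposed to 100 μM oxaliplatin for 4 h with test compound co-incubated. Lysates were incubated with 0.025 mM Z-DEVD-R110 at 25 °C for 30 min and read by fluorescence (ex 496/em 520 nm). Output is % of untreated control, mean SEM.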

In test [6] the target is T1, Adenosine receptor A3. In words: Inhibition of human A3 adenosine receptor transfected in CHO cells assessed as inhibition of forskolin-induced cyclic AMP production after 10 mins by competitive protein binding assay in presence of CI-IB-MECA. In kind it is functional, cell-based. Put shortly: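 Human A3 CHO cells (1 × 10⁶/assay) preincubated 10 min at 37 °C with adenosine deaminase and Ro 20-1724. Antagonist potency measured against 100 nM Cl-IB-MECA-mediated inhibition of 1 μM forskolin-stimulated cAMP. cAMP quantified by [3H]cAMP competition binding. IC50 by sigmoid regression, mean SEM of four experiments.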

Test [7] has as its target T5, Adenosine receptor A3 (Rattus norvegicus) (UniProt P28647).
T5 sequence (whole entry): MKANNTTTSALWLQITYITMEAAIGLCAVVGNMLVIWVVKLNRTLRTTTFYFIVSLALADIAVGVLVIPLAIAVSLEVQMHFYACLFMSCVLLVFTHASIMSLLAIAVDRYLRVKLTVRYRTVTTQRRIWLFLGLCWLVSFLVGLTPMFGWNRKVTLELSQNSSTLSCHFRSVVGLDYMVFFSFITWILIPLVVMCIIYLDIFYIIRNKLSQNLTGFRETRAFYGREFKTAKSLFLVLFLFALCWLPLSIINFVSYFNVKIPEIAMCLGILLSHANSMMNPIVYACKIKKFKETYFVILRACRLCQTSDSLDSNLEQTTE
In words: Displacement of [125I]AB-MECA from rat A3 adenosine receptor expressed in HEK293 cells at 1 uM after 60 mins by scintillation counting analysis. In kind it is cell-based. In short, it runs like this:
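Rat A3 receptor in HEK293 membranes (10 μg protein) incubated with 0.5 nM [125I]AB-MECA in 50 mM Tris-HCl, 10 mM MgCl2, 1 mM EDTA, pH 7.4, for 60 min at 37 °C. Nonspecific binding defined with 1 μM AB-MECA. Filtration then scintillation counting. Output is % inhibition at 1 μM.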

For test [8], the target named is T6, Adenosine receptor A1 (Homo sapiens) (UniProt P30542).
T6 sequence (whole entry): T4 sequence (P30542 whole entry)
Nature of the test: Displacement of [3H]DPCPX from human A1 adenosine receptor expressed in CHO cells at 1 uM after 120 mins by scintillation counting analysis. In kind it is cell-based.

Test [9] addresses T2, Adenosine receptor A2a. Nature of the test: Displacement of [3H]ZM241385 from human A2A adenosine receptor expressed in CHO cells after 60 mins by scintillation counting analysis. In kind it is cell-based. Put shortly: as §1
Test [10] concerns the target T7, Adenosine receptor A2b (Homo sapiens, UniProt P29275).
T7 sequence (P29275 whole entry): T3 sequence (whole entry)
In words: Inhibition of human A2B adenosine receptor transfected in CHO cells assessed as inhibition of NECA-induced cyclic AMP production after 10 mins by competitive protein binding assay. In kind it is cell-based. Put shortly: as §2

Test [11] addresses T8, Adenosine receptor A3 (Homo sapiens) (UniProt P0DMS8).
T8 sequence (whole entry): T1 sequence (P0DMS8 whole entry)
In words: Displacement of [125I]AB-MECA from human A3 adenosine receptor expressed in CHO cells at 1 uM after 60 mins by scintillation counting analysis. In kind it is cell-based. In short, it runs like this:
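Human A3 CHO membranes (50 μg protein) incubated with 0.5 nM [125I]AB-MECA in 50 mM Tris-HCl, 10 mM MgCl2, 1 mM EDTA, pH 7.4, for 60 min at 37 °C. Nonspecific binding defined with 1 μM AB-MECA. Filtration then counting. Output is % inhibition at 1 μM.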

Test [12] concerns HT-29. Nature of the test: Antiapoptotic activity against human HT-29 cells assessed as cell viability at 10 uM after 48 hrs by MTT assay in presence of 3 uM oxaliplatin (reference value: 92.3 +/- 1.0%). The test is classed as functional. Put shortly: (§4)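 HT-29 cells in DMEM high glucose with 20% FBS, grown to confluence and serum-starved overnight. Cells were treated for 48 h with oxaliplatin (0.3–100 μM) with or without 10 μM test compound. Viability was read as MTT reduction (1 mg/mL, 2 h, 37 °C), formazan in DMSO, absorbance 580 nm. Output is % of control, quadruplicate on at least three cell batches.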

The test system of test [13] is HT-29. In words: Antiapoptotic activity against human HT-29 cells assessed as cell viability at 10 uM after 48 hrs by MTT assay in presence of 30 uM oxaliplatin (reference value: 81.9 +/- 0.9%). In kind it is functional. Put shortly:
as §4

Test [14] deals with Astrocyte. Nature of the test: Antiapoptotic activity against Sprague-Dawley rat astrocytes assessed as reduction of oxaliplatin-induced caspase-3 activity at 1 uM after 4 hrs by fluorimetric assay. The test is classed as functional, cell-based. In short, it runs like this:
as §3

Test [15] relates to HT-29. Nature of the test: Antiapoptotic activity against human HT-29 cells assessed as cell viability at 10 uM after 48 hrs by MTT assay in presence of 10 uM oxaliplatin (reference value: 87.2 +/- 0.9%). The test is classed as functional. Particulars: HT-29, 48 h, read-out: Activity. In short, it runs like this:
as §4

Test [16] deals with HT-29. Nature of the test: Antiapoptotic activity against human HT-29 cells assessed as cell viability at 10 uM after 48 hrs by MTT assay in presence of 1 uM oxaliplatin (reference value: 94.9 +/- 1.3%). In kind it is functional. Put shortly:
as §4

Test [17] concerns HT-29. In words: Antiapoptotic activity against human HT-29 cells assessed as cell viability at 10 uM after 48 hrs by MTT assay in presence of 100 uM oxaliplatin (reference value: 52.2 +/- 0.5%). The test is classed as functional. In short, it runs like this:
as §4

The subject of test [18] is HT-29. In words: Antiapoptotic activity against human HT-29 cells assessed as cell viability at 10 uM after 48 hrs by MTT assay in presence of 0.3 uM oxaliplatin (reference value: 97.6 +/- 0.9%). In kind it is functional. Put shortly: as §4

Calls of active or inactive are those of the source. No cut-off for these calls is given here.

T2 sequence (P29274 whole entry): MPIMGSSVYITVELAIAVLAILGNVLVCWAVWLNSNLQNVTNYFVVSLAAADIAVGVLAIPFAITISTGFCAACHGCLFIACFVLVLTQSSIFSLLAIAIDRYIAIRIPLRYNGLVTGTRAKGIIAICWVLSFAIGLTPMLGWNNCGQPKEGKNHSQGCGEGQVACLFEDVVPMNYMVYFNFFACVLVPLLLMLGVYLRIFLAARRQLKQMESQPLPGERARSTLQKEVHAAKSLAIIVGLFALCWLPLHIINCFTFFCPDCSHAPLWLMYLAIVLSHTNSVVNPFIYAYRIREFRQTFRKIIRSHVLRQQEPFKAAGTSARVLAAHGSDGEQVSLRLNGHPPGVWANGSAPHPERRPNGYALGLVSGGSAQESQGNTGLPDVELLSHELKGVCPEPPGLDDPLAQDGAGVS

`Cc1nc(NC(=O)Cc2ccccc2)c2nn(-c3ccccc3)cc2n1`: the values for the Ki in test [1] and in test [4] were 120 nM and 510 nM, respectively. Also, the inhibition in [2] amounted to 13%; in [3] it was 1%.

As to `COc1ccc(-n2cc3nc(-c4ccccc4)nc(NC(=O)c4ccccc4)c3n2)cc1`, the outcome in [5] was Active. The same molecule showed a Ki in test [1] of 18 nM. Also, the IC50 in test [6] was 63 nM. Moreover, the inhibition in test [2] stood at 1%; in test [7] it was 12%; in test [3] it was 2%; in test [8], 3%.

Turning to `Nc1nc(-c2ccccc2)nc2cn(-c3ccccc3)nc12`, the inhibition constant (Ki) in [9] is 325 nM; in [4], 75 nM. The IC50 in test [10] is 440 nM. In addition, the inhibition in test [11] was 48%.

With `COc1ccc(-n2cc3nc(-c4ccccc4)nc(NC(=O)Cc4ccccc4)c3n2)cc1`, the outcome in test [5] and in test [14] was Active. Further, the Activity in test [12] turned out to be 86.6%; in test [13], 78.8%; in test [16], 90.2%; in [17] it was 54.8%; in test [18] it was 95.1%. Moreover, in test [15], the viability at 10 µM was 82.2%. This molecule had a Ki in test [1] of 24 nM. Besides, the IC50 in test [6] amounted to 80 nM. The inhibition in test [2] was determined as 18%; in test [7], 3%; in [3], 2%; in test [8] it was 29%.

Regarding `O=C(Cc1ccccc1)Nc1nc(-c2ccccc2)nc2cn(-c3ccccc3)nc12`, the outcome in [5] was Active. Further, the Ki in test [1] came to 18 nM. Besides, the IC50 in [6] turned out to be 61 nM. Besides, the inhibition in [2] was 5%; in [7] it was 2%; in [3] it was 2%; in test [8], 5%.

In the case of `Nc1nc(Cc2ccccc2)nc2cn(-c3ccccc3)nc12`, the inhibition constant (Ki) in [9] came to 110 nM; in test [4] it was 150 nM. Besides, in test [10], the IC50 came to 420 nM. Also, in test [11], the inhibition was 39%.

As for `Cc1nc(NC(=O)c2ccccc2)c2nn(-c3ccccc3)cc2n1`, in test [5], the outcome was Active. In addition, the Ki in test [1] was 5.6 nM. The IC50 in test [6] was determined as 19.7 nM. Besides, the inhibition in [2] is 1%; in test [7], 6%; in [3], 2%; in test [8], 30%.

Turning to `Cc1nc(N)c2nn(-c3ccccc3)cc2n1`, the Ki in test [9] came to 246 nM; in [4], 70 nM. The IC50 in [10] was 320 nM. The molecule further returned an inhibition in [11] of 40%.
